Source: ChEMBL document CHEMBL2321819, “Design of potent poxvirus inhibitors of the heterodimeric processivity factor required for viral replication” (J Med Chem, 2013)
Calls of active or inactive are those of the source. The calls are words filed in the database; no cut-off is given here.

How the values were obtained:
[1] = system: BSC-1; test: (§1) Cytotoxicity against African green monkey BSC1 cells after 20 hrs by lactate dehydrogenase assay; format: cell-based; conditions: chlorocebus aethiops, bsc-1, 20 h
Outline: (§2)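 Cytotoxicity in BSC-1 cells was measured by LDH release, with Neutral Red also used. Assays were run in triplicate and repeated at least twice. CC50 was obtained from a variable-slope four-parameter nonlinear regression fit. Values ≥100 μM were called not active.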

[2] = system: Vaccinia virus; test: Antiviral activity against Vaccinia virus WR infected in African green monkey BSC1 cells after overnight incubation by crystal violet staining-based plaque reduction assay; format: functional, organism-based; conditions: Orthopoxvirus vaccinia, BSC-1
[3] = Selectivity index, ratio of CC50 for African green monkey BSC1 cells to IC50 for Vaccinia virus WR; format: functional, BSC-1
[4] = system: BSC-1; test: Inhibition of 5 MOI of Vaccinia virus WR DNA polymerase processivity factor A20NT100-D4 complex coexpressing recombinant L1 protein infected in African green monkey BSC1 cells assessed as reduction in EGFP expression at 100 uM after 8 hrs by fluorescence microscopic analysis; format: cell-based
[5] = system: Vaccinia virus; test: Antiviral activity against 5 MOI of Vaccinia virus WR infected in African green monkey BSC1 cells assessed as decrease in virus-induced cytopathicity at 1 uM after 8 hrs relative to vehicle-treated control; format: functional, organism-based; conditions: Orthopoxvirus vaccinia, BSC-1
[6] = system: BSC-1; test: Inhibition of 1 MOI of Vaccinia virus WR DNA polymerase processivity factor A20NT100-D4 complex infected in African green monkey BSC1 cells assessed as decrease in BrdU incorporation at 1 uM after 4 to 8 hrs by DAPI staining-based confocal microscopic analysis; format: cell-based
[7] = system: BSC-1; test: Inhibition of 1 MOI of Vaccinia virus WR DNA polymerase processivity factor A20NT100-D4 complex infected in African green monkey BSC1 cells assessed as decrease in E3 protein level at 1 uM after 8 hrs by Western blotting analysis; format: cell-based
[8] = system: Vaccinia virus; test: Antiviral activity against 5 MOI of Vaccinia virus WR infected in African green monkey BSC1 cells assessed as decrease in virus-induced cytopathicity at 1 uM after 8 hrs relative to cidofovir; format: functional, organism-based; conditions: Orthopoxvirus vaccinia, BSC-1
[9] = system: BSC-1; test: Inhibition of 5 MOI of Vaccinia virus WR DNA polymerase processivity factor A20NT100-D4 complex coexpressing recombinant L1 protein infected in African green monkey BSC1 cells assessed as reduction in EGFP expression at 1 uM after 8 hrs by fluorescence microscopic analysis; format: cell-based
[10] = system: BSC-1; test: Inhibition of 1 MOI of Vaccinia virus WR DNA polymerase processivity factor A20NT100-D4 complex infected in African green monkey BSC1 cells assessed as decrease in A4 protein level after 12 hrs by Western blotting analysis; format: cell-based
[11] = as §1; format: cell-based, BSC-1; conditions: chlorocebus aethiops, BSC-1 cells; outline: as §2

Cc1ccc2c(Sc3cc(Cl)cc(Cl)c3)c(CCC(=O)O)[nH]c2c1
CC50 [1]: 36 µM
IC50 [2]: 0.244 µM
Ratio CC50/IC50 [3]: 152

CCn1c(C(=O)O)c(Sc2ccc(Cl)cc2)c2cc(C)ccc21
IC50 [2]: 86 µM

Cc1ccc2c(Sc3cc(Cl)cc(Cl)c3)c(CC(N)=O)[nH]c2c1
CC50 [1]: 26 µM
IC50 [2]: 0.046 µM
Ratio CC50/IC50 [3]: 570

Cc1ccc2c(Sc3ccc(C(=O)O)cc3)c(C(=O)O)[nH]c2c1
IC50 [2]: ≥ 100 µM

CCOC(=O)c1[nH]c2ccc(C)cc2c1Sc1ccc(Cl)cc1
IC50 [2]: ≥ 100 µM

Cc1cccc2c(Sc3ccc(Cl)cc3)c(C(=O)O)[nH]c12
IC50 [2]: 74 µM

Cc1ccc2c(Sc3cc(Cl)c(Cl)cc3Cl)c(C(=O)O)[nH]c2c1
IC50 [2]: 25 µM

CCc1ccc2c(Sc3ccc(Cl)c(Cl)c3)c(C(=O)O)[nH]c2c1
IC50 [2]: 42 µM

CCn1c(C(=O)OC)c(Sc2ccc(Cl)cc2)c2cc(C)ccc21
IC50 [2]: 39 µM

Cc1cccc2c(Sc3ccc(Cl)c(Cl)c3)c(C(=O)O)[nH]c12
IC50 [2]: 35 µM

O=C(O)c1[nH]c2cc(Cl)ccc2c1Sc1ccc(Cl)cc1
IC50 [2]: 47 µM

Cc1ccc(Sc2c(C(=O)O)[nH]c3cc(C)ccc23)cc1
IC50 [2]: ≥ 100 µM

Cc1cccc2[nH]c(C(=O)O)c(Sc3cc(Cl)c(Cl)cc3Cl)c12
IC50 [2]: 18 µM

Cc1ccc2[nH]c(C(=O)O)c(Sc3ccc(Cl)cc3)c2c1
IC50 [2]: 46 µM

CNC(=O)c1[nH]c2cc(C)ccc2c1Sc1cc(Cl)cc(Cl)c1
IC50 [2]: ≥ 100 µM

Cc1ccc2c(Sc3cccc(Cl)c3)c(C(=O)O)[nH]c2c1
IC50 [2]: 51 µM

CCc1ccc2c(Sc3ccc(Cl)cc3)c(C(=O)O)[nH]c2c1
IC50 [2]: 36 µM

COC(=O)c1c(Sc2ccc(Cl)cc2)c2cc(C)ccc2n1C
IC50 [2]: ≥ 100 µM

COC(=O)c1[nH]c2c(C)cccc2c1Sc1ccc(Cl)cc1
IC50 [2]: 23 µM

O=C(O)c1[nH]c2ccccc2c1Sc1ccc(Cl)cc1
IC50 [2]: ≥ 100 µM

O=C(O)c1[nH]c2ccccc2c1Sc1cc(Cl)cc(Cl)c1
IC50 [2]: 43 µM

Cc1ccc2c(Sc3ccc(C(F)(F)F)cc3[N+](=O)[O-])c(C(=O)O)[nH]c2c1
IC50 [2]: ≥ 100 µM

Cc1ccc2c(c1)c(Sc1ccc(Cl)cc1)c(C(=O)O)n2C
IC50 [2]: ≥ 100 µM

Cc1ccc2c(Sc3cccc(F)c3)c(C(=O)O)[nH]c2c1
IC50 [2]: 69 µM

O=C(O)c1[nH]c2cc(Br)ccc2c1Sc1ccc(Cl)cc1
IC50 [2]: 51 µM

COc1ccc(Sc2c(C(=O)O)[nH]c3cc(C)ccc23)cc1
IC50 [2]: ≥ 100 µM

Cc1ccc2c(Sc3ccccc3)c(C(=O)O)[nH]c2c1
IC50 [2]: ≥ 100 µM

COc1ccc(Sc2c(C(=O)O)[nH]c3cccc(C)c23)cc1
IC50 [2]: ≥ 100 µM

Cc1ccc(C)c2c(Sc3ccc(Cl)cc3)c(C(=O)O)[nH]c12
IC50 [2]: 50 µM

Cc1ccc2c(Sc3ccc(Cl)cc3Cl)c(C(=O)O)[nH]c2c1
IC50 [2]: 37 µM

COC(=O)c1[nH]c2ccc(C)cc2c1Sc1ccc(Cl)cc1
IC50 [2]: ≥ 100 µM

Cc1cccc2[nH]c(C(=O)Oc3ccccc3)c(Sc3ccc(Cl)cc3)c12
IC50 [2]: ≥ 100 µM

CCOC(=O)c1[nH]c2cccc(C)c2c1Sc1ccc(Cl)cc1
IC50 [2]: ≥ 100 µM

Cc1cccc2[nH]c(C(=O)O)c(Sc3ccc(Cl)cc3)c12
IC50 [2]: 86 µM

COC(=O)c1[nH]c2cc(C)ccc2c1Sc1ccc(Cl)cc1
IC50 [2]: 19 µM

CCCCCCNC(=O)CCc1[nH]c2cc(C)ccc2c1Sc1cc(Cl)cc(Cl)c1
CC50 [1]: 27 µM
IC50 [2]: ≥ 100 µM

Nc1ccn(C[C@@H](CO)OCP(=O)(O)O)c(=O)n1
inhibition [4]: Active

COC(=O)c1[nH]c2cccc(C)c2c1Sc1ccc(Cl)cc1
IC50 [2]: 21 µM

Cc1ccc2[nH]c(C(=O)OCc3ccccc3)c(Sc3ccc(Cl)cc3)c2c1
IC50 [2]: ≥ 100 µM

Cc1ccc2c(Sc3ccc(Br)cc3)c(C(=O)O)[nH]c2c1
IC50 [2]: ≥ 100 µM

Cc1ccc(Sc2c(C(=O)O)[nH]c3cccc(C)c23)cc1
IC50 [2]: ≥ 100 µM

COC(=O)c1[nH]c2cc(C)ccc2c1Sc1cc(Cl)cc(Cl)c1
IC50 [2]: ≥ 100 µM

CCc1ccc2c(Sc3cc(Cl)cc(Cl)c3)c(C(=O)O)[nH]c2c1
IC50 [2]: 9 µM

Cc1ccc2c(Sc3cc(Cl)cc(Cl)c3)c(C(=O)O)[nH]c2c1
CC50 [1]: 75 µM
IC50 [2]: 7 µM
Ratio CC50/IC50 [3]: 11

Cc1ccc2c(Sc3ccc(C(F)(F)F)cc3)c(C(=O)O)[nH]c2c1
IC50 [2]: 33 µM

Cc1ccc2[nH]c(C(=O)OC(C)C)c(Sc3ccc(Cl)cc3)c2c1
IC50 [2]: ≥ 100 µM

Cc1cccc2[nH]c(C(=O)O)c(Sc3ccc([N+](=O)[O-])cc3)c12
IC50 [2]: ≥ 100 µM

Cc1cccc2[nH]c(C(=O)OC(C)C)c(Sc3ccc(Cl)cc3)c12
IC50 [2]: ≥ 100 µM

COC(=O)c1ccc(Sc2c(C(=O)O)[nH]c3cccc(C)c23)cc1
IC50 [2]: ≥ 100 µM

Cc1cccc2[nH]c(C(=O)OCc3ccccc3)c(Sc3ccc(Cl)cc3)c12
IC50 [2]: ≥ 100 µM

Cc1cccc2c(Sc3cc(Cl)c(Cl)cc3Cl)c(C(=O)O)[nH]c12
IC50 [2]: 21 µM

O=C(O)c1[nH]c2cc(F)ccc2c1Sc1ccc(Cl)cc1
IC50 [2]: 40 µM

Cc1ccc2c(Sc3cc(Cl)cc(Cl)c3)c(CCC(N)=O)[nH]c2c1
Activity [5]: Active
inhibition [6]: Active
CC50 [1]: 16 µM
inhibition [7]: Active
Activity [8]: Active
inhibition [9]: Active
IC50 [2]: 0.042 µM
inhibition [10]: Dose-dependent effect
Ratio CC50/IC50 [3]: 374

Cc1ccc2c(Sc3ccc(Cl)cc3)c(C(=O)O)[nH]c2c1
IC50 [2]: 82 µM

COC(=O)c1[nH]c2cc(C)ccc2c1Sc1ccccc1
IC50 [2]: 10 µM

Cc1ccc2c(Sc3cc(Cl)cc(Cl)c3)c(CCCC(N)=O)[nH]c2c1
CC50 at 20 h [11]: ≥ 100 µM
IC50 [2]: 0.208 µM

COc1cccc2[nH]c(C(=O)O)c(Sc3ccc(Cl)cc3)c12
IC50 [2]: ≥ 100 µM

Cc1ccc2c(Sc3ccc(Cl)c(Cl)c3)c(C(=O)O)[nH]c2c1
IC50 [2]: 34 µM

Cc1ccc2[nH]c(C(=O)Oc3ccccc3)c(Sc3ccc(Cl)cc3)c2c1
IC50 [2]: ≥ 100 µM
